# According to PubChem BioAssay AID463104 (Sanford-Burnham Center for Chemical Genomics, 2010):
# Among all 330,000 compounds or so, about 1,100 (0.33%) were called active.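 The calls were made as follows: active = versus positive control, 20 µM dose yields 30% or more activation; inactive = the rest.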 The list comes from a sample in which actives are over-represented; it also holds similar structures and randomly drawn compounds.
# Experiment: activators of adaptive XBP1 UPR arm, primary screen, cell-based, CHO-XBP1 luciferase reporter, luminescence, uHTS (AID 463104);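 also: 100% = tunicamycin at 10 µg/mL and 0% = DMSO only wells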
# Conditions: IRE1-XBP1 UPR activation, at 20 µM, hits give high values, percent of tunicamycin response, DMSO as zero
# In short: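 Material – CHO cell line with stable XBP1 luciferase reporter · Buffer or medium – F12 plus 10% FBS · Compound – single point, 20 µM final compound, 1% DMSO · Schedule – 16-18 h cell attachment at 37 °C, then 6 h compound exposure · Signal – Steady-Glo luminescence read · Benchmarks – high control tunicamycin 10 µg/mL final, low control DMSO vehicle only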
row,Compound,activation
1,CCOc1ccccc1C(=O)NC1CC2CCCC(C1)N2Cc1ccccc1 (stereo not given),2.18% (inactive)
2,CCOC(=O)/C=c1\s/c(=C\c2ccc(C#N)cc2)c(=O)n1CC(=O)Nc1cccc(C)c1C,217% (active)
3,CN(C)C(=O)CCc1ccc2c3c([nH]c2c1)[C@]1(C)[C@@H](C(=O)N2CCCCC2)C[C@H](CC(=O)NCCC2=CCCCC2)C(=O)N1CC3,-0.99% (inactive)
4,CCC1CCC/C1=N\NC(=O)c1ccc(Cl)cc1 (stereo not given),2.16% (inactive)
5,CCOC(=O)N1CCN(C(=O)c2nn(-c3ccc(C)cc3)c(=O)c3c2c2ccccc2n3C)CC1,34.3% (active)
6,Cc1ccc(-n2ncc3c2CC(C)(C)CC3NC(=O)CCc2cnn(C)c2)cc1 (stereo not given),-4.76% (inactive)
7,COC(=O)Cc1csc(Nc2c(C)n(C)n(-c3ccccc3)c2=O)n1,-0.87% (inactive)
8,CCCc1nc2ccccc2c(=O)n1/N=C/c1ccc(O)c(O)c1,40.8% (active)
9,COc1ccc(CN2C(CC(=O)Nc3cccnc3)c3ccc(C(F)(F)F)cc3S2(=O)=O)cc1 (stereo not given),-0.27% (inactive)
10,CCCc1cc(=O)[nH]c2nnc(SCC(=O)Nc3nnc(SCC)s3)n12,-0.61% (inactive)
11,COc1ccc(CNC(=O)CCC(=O)Nc2nnc(C(C)C)s2)cc1,2.87% (inactive)
12,CN1CCN(CCCNC(=O)c2ccc(/C=C3\Oc4ccccc4N(Cc4ccc(Cl)cc4)C3=O)cc2)CC1,13.7% (inactive)
13,COc1ccc(S(=O)(=O)NCCc2cc3ccc(C)c(C)c3[nH]c2=O)cc1,-3.05% (inactive)
14,COc1ccc(NC(=O)CN(C)C(=O)/C=C/c2cn(Cc3ccccc3)nc2-c2cccnc2)cc1,-0.51% (inactive)
15,CCN(CC)C(=O)CSC1c2ccccc2C(=O)N1c1ccccc1 (stereo not given),0.81% (inactive)
16,Cc1cccc(OCCCC(=O)Nc2ccc(S(=O)(=O)N3CCCC3)cc2)c1,-0.19% (inactive)
17,COc1cc(NC(=O)c2cncc(-c3ccc(C#N)cc3)c2)cc(C(=O)Nc2cccc(C(F)(F)F)c2)c1,125% (active)
18,O=C(N/C(=C/c1ccc(Cl)cc1)C(=O)N1CCCCC1)c1ccco1,-3.57% (inactive)
19,Cc1ccc(Nc2nc(N)nc(CN3CCN(Cc4ccccc4)CC3)n2)cc1Cl,3.65% (inactive)
20,Cc1ccc(C(=O)N/C(=C/c2ccc(-c3cccc([N+](=O)[O-])c3)o2)C(=O)NCCCN(C)C)cc1,0.17% (inactive)
21,CC(=O)c1ccc(Oc2cc(C)nc(-n3nc(C)cc3C)n2)cc1,16.4% (inactive)
22,Cc1cccc(NC(=O)CSC(N)=O)c1C,0.46% (inactive)
23,COc1ccc(NC(=O)c2nc(-n3nc(C)cc3C)ccc2Cl)cc1Cl,-2.77% (inactive)
24,CC1(C)C=C2[C@H]3CC[C@@H]4[C@@]5(C)CCC(=O)C(C)(C)[C@@H]5CC[C@@]4(C)[C@]3(C)CC[C@@]2(C(=O)O)CC1,2.72% (inactive)
25,O=C(Nc1ccc2nc3n(c(=O)c2c1)CCCCC3)c1ccccc1Cl,45.2% (active)

row,Compound,activation
1,Nc1ccc(S(=O)(=O)Nc2nccc(/C=C/c3ccc(Br)s3)n2)cc1,-1.07% (inactive)
2,CCOc1ccccc1C1CC(c2cccc(NS(C)(=O)=O)c2)=NN1C(=O)c1ccccc1 (stereo not given),-3.45% (inactive)
3,O=c1c2ccccc2nc2n1C(CSCc1cccc(C(F)(F)F)c1)CS2 (stereo not given),-4.03% (inactive)
4,CCOC(=O)C1=C(O)/C(=C/c2ccc(OCC(=O)Nc3ccc(C)cc3)cc2)N=C1C,51.4% (active)
5,CC(=O)N1CC(C)c2scc(C)[n+]2-c2ccccc21 (stereo not given),-0.83% (inactive)
6,CCN1N=C(c2ccccc2)CCC1=O,0.24% (inactive)
7,COc1ccc(C2=NN(C(=O)c3ccccc3C(=O)O)C(c3ccccc3O)C2)cc1 (stereo not given),-1.79% (inactive)
8,Cc1cccc(C)c1NC(=O)C1(N(C(=O)c2ccccn2)c2ccc(O)cc2)CCCCC1,-2.28% (inactive)
9,COc1cc(C(=O)NC2CCN(C)CC2)ccc1Nc1ncc2c(n1)N(C1CCC(O)CC1)CCC(=O)N2C (stereo not given),-2.3% (inactive)
10,CC1CCCCC1NC(=O)CN1CCC(O)(c2ccc3c(c2)OCO3)CC1 (stereo not given),-2.34% (inactive)
11,Cc1c(Br)c([N+](=O)[O-])nn1C(C)C(=O)Nc1nccs1 (stereo not given),-1.86% (inactive)
12,OCCNc1nc(Nc2ccc(Cl)c(Cl)c2)nc2ccccc12,46.6% (active)
13,O=C(COc1ncnc2ccccc12)NC(=O)NCc1ccccc1,-0.7% (inactive)
14,O=C(COC(=O)c1ccccn1)Nc1cccc2ccccc12,-3.78% (inactive)
15,Cc1ccc(OCC(=O)Nc2ccc(NC(=O)c3cccs3)cc2)c(C)c1,10.1% (inactive)
16,Nc1nc(Nc2ccccc2F)nc(NC2CCCCC2)c1[N+](=O)[O-],11.1% (inactive)
17,CC(=O)Nc1ccc(Nc2nc3c(S(=O)(=O)c4ccc(C)c(C)c4)nnn3c3ccccc23)cc1,3.91% (inactive)
18,CC1CCCCC12NC(=O)N(CC(=O)N1CCN(c3ccccc3)CC1)C2=O (stereo not given),-1.08% (inactive)
19,Cn1c2ccccc2c2c(C(=O)N3CCN(c4ccc(F)cc4)CC3)cn(C3CCCC3)c(=O)c21,6.07% (inactive)
20,COc1ccc(Nc2cc(C)nc(-n3nc(C)cc3C)n2)cc1,121% (active)
21,Cc1ccc(S(=O)(=O)N(CC(=O)N/N=C/c2ccc(F)cc2)c2cccc3cccnc23)cc1,44.4% (active)
22,Cc1cc(NC(=O)Nc2c[nH]c(=O)[nH]c2=O)ccc1Br,-0.89% (inactive)
23,COc1ccccc1C(=O)NCCC(=O)NCC(c1ccco1)N1CCCCC1 (stereo not given),-0.9% (inactive)
24,Cc1cccc(Nc2nc3c(S(=O)(=O)c4ccccc4)nnn3c3ccccc23)c1C,94% (active)
25,CN1C(=O)/C(=C/c2ccc(C(=O)NC3CCCC3)cc2)Oc2ccccc21,33.7% (active)

row,Compound,activation
1,COc1ccc(C(=O)N2CCN(c3ncccn3)CC2)cc1S(=O)(=O)N1CCOCC1,1.37% (inactive)
2,Cc1c(C(=O)Nc2ccccn2)oc2ccc(Br)cc12,0.16% (inactive)
3,CN(Cc1ccccc1)CC(O)COc1ccc(CNCc2cc3ccccc3s2)cc1 (stereo not given),-0.93% (inactive)
4,CCCc1nc2ccccc2c(=O)n1NC(=O)c1c(O)c2ccccc2[nH]c1=O,-2.34% (inactive)
5,CC(C)(C)n1nc(Cc2cccc3ccccc23)c(C#N)c1N,3.6% (inactive)
6,CCCCN(CC)C(=S)Nc1ccc2nc3n(c(=O)c2c1)CCCCC3,1.45% (inactive)
7,CCOC(=O)/C=C/CN(C(=O)OC(C)(C)C)S(=O)(=O)N1CC=CC1,-0.55% (inactive)
8,Clc1ccc(CSc2nnc([C@@H]3CCCN3)o2)cc1,0.7% (inactive)
9,N#CC(=C1SC=CS1)c1nc(-c2ccccc2)cs1,30.8% (active)
10,C=CCO/N=C(\C)c1c(O)c(C)c(-c2ccccc2)n(-c2ccccc2)c1=O,-1.96% (inactive)
11,CN(c1ccccc1)S(=O)(=O)c1cccc(NC(=O)Cc2ccc(Cl)cc2)c1,-1.79% (inactive)
12,CCC1(CC)Cc2ccccc2-c2nc(CCl)[nH]c(=O)c21,45.2% (active)
13,CC(=O)N1CCC(N(C(=O)Nc2ccc(Cl)cc2)C(C)C)CC1,2% (inactive)
14,Cc1ccc(-c2ccc(/C=C(\C#N)C(N)=S)o2)c([N+](=O)[O-])c1,-0.81% (inactive)
15,O=C(COc1ccc(Cl)cc1)Nc1ccc2oc(=O)ccc2c1,-0.7% (inactive)
16,Nc1c(NCCc2ccccc2)c2ccccc2oc1=O,-1.1% (inactive)
17,CCOC(=O)COn1c(=O)c(-c2ccc(OCC)cc2)[n+]([O-])c2ccccc21,0.06% (inactive)
18,CC(=O)C1(C)N(O)C(C)(C)C(c2cccs2)=[N+]1[O-] (stereo not given),-1.47% (inactive)
19,COc1ccc(-c2cc(=O)oc3cc(OCC(=O)N(C)C4CCS(=O)(=O)C4)ccc23)cc1 (stereo not given),-1.57% (inactive)
20,Cc1ccc(CC2S/C(=C(/C#N)C(=O)N3CCOCC3)N(c3ccccc3)C2=O)cc1 (stereo not given),-1.89% (inactive)
21,Cc1ccc(Cc2cnc(NC(=O)/C(C#N)=C/c3ccc(-c4cccc([N+](=O)[O-])c4)o3)s2)cc1,131% (active)
22,COc1cccc(NC(=O)C(Sc2nnnn2C)c2ccccc2)c1 (stereo not given),-3.49% (inactive)
23,CCOC(=O)C(C)n1cnc2c(nnn2-c2cccc(OC)c2)c1=O (stereo not given),-2.11% (inactive)
24,COc1ccc(NC(=O)/C(C#N)=C\c2cc(OC)c(OCc3ccc(C(=O)O)cc3)cc2Br)cc1,-2.72% (inactive)
25,N#Cc1cc([N+](=O)[O-])ccc1Oc1cccc(/C=N/NC(=O)c2ccc(Cl)cc2)c1,-0.61% (inactive)
